# MrgX1 agonist: activates human MrgX1 receptor signaling. Q96LB2. MrgX1-HEK293 cells, Fluo-4 calcium fluorescence, agonist mode; stronger effect = higher value. B-score at 10 µM. actives 0.44% (n = 310,000);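 active = calcium response B-score plate-corrected fluorescence ratio at least 3 library SD, with starting fluorescence B-score inside 5 SD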
#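 Test system: Stable human MrgX1 HEK293 cell line | Schedule: Overnight plating before 1 h dye loading | Read-out basis: Baseline-normalised fluorescence change ratio, B-scored | Detection: Kinetic calcium dye fluorescence, Fluo-4 NW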
# MrgX1 antag: blocks BAM8-22 activation of human MrgX1 receptor | Q96LB2 | MRGX1-HEK293 calcium flux, Fluo-4, BAM8-22 antagonism; stronger effect = lower value | B-score at 10 µM | actives 1.3% (n = 310,000);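 active = calcium-response B-score plate-corrected more than 3 library SD below zero, starting fluorescence within 5 deviations, no agonist response on first addition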;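 note: peak minus trough fluorescence over baseline after final BAM8-22 challenge near maximal dose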
# RGS4 pot: potentiators or activators of RGS4. B-score at 10 µM. actives 0.92% (n = 310,000). HEK293 M3R/inducible RGS4, carbachol calcium flux Fluo4; stronger effect = lower value;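 active = B-score of the integrated calcium signal more than 4 SD below the library mean, with starting fluorescence not abnormally high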;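 note: negative B-score means reduced calcium response which marks RGS4 activation or potentiation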
#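 System: HEK293 FlpIn-TREx cells, stable M3R, doxycycline-inducible RGS4. Timing: overnight RGS4 induction, 30 min dye load 37 °C, 20 min compound RT. Also added: carbachol, ECmax concentration. Measured by: Fluo4 fluorescence kinetic imaging of calcium. Evaluation: integrated calcium ratio converted to B score.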
# MrgX1 PAM: human MrgX1 positive allosteric modulation, primary screen. actives 0.63% (n = 310,000). MrgX1-HEK293, Fluo-4 calcium flux, FDSS; stronger effect = higher value. Q96LB2. B-score at 10 µM;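 active = plate-corrected calcium response at least 3 library SD above typical, normal starting fluorescence, not activating the receptor alone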;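 note: compound read alongside a low EC10 to EC30 dose of BAM8-22 agonist; peak minus trough fluorescence over baseline measured at the second addition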
# RGS4 block: human RGS4 inhibition; P49798; HEK293 M3R/RGS4 inducible, Fluo-4 calcium flux; stronger effect = higher value; triggered by carbachol at its EC20; B-score at 10 µM; actives 0.45% (n = 310,000); AID 463165;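 active = B-score, a plate-corrected calcium signal, over three deviations above library mean, with baseline fluorescence within five deviations of library mean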;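 note: RGS4 expression induced by doxycycline in cells with stable M3 receptor; B-score is computed from the integrated fluorescence ratio over baseline after carbachol; higher B-score means a larger calcium signal and so more RGS4 inhibition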
# Target sequence (P49798 whole entry, looked up): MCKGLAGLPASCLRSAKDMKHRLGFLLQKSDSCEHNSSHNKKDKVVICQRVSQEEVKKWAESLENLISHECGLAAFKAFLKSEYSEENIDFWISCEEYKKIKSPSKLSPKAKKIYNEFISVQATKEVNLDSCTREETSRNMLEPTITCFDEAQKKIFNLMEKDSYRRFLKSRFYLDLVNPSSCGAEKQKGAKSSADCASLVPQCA
# RGS4 inh valid: validation of RGS4 inhibitors; shares compounds with RGS4 block; HEK293 M3R/RGS4, carbachol calcium Fluo-4 fluorescence; carbachol added at its EC20; 0 = buffer wells, 100 = carbachol control; actives 65% (n = 1,700); calcium response, % at 10 µM;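 active = duplicate-averaged calcium response above the buffer-only control mean plus 5 SD of those controls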;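 note: integrated fluorescence ratio F max minus min over baseline F0; higher response in RGS4-induced cells means RGS4 inhibition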
# RGS4 uninduced: checks RGS4 inhibitor effects in non-induced HEK293 M3R cells | shares compounds with RGS4 block | carbachol calcium Fluo-4; submaximal (EC20) carbachol stimulus; buffer wells 0%, carbachol control wells 100% | activity (percent), % at 10 µM | actives 20% (n = 1,900); call rule not given here;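 note: RGS4 induction absent so cells express M3R without RGS4; higher means more calcium signal and flags a non-specific hit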
# RGS4 inh ctr2: second counter-screen for RGS4 inhibitors: non-induced cells without carbachol; actives 22% (n = 1,900); shares compounds with RGS4 block; AID 493001; calcium response (agonist-mode artifact), % at 10 µM; HEK293 M3R/RGS4 non-induced, Fluo-4 calcium, no carbachol; normalised: buffer wells 0%, carbachol wells 100%;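 active = duplicate-averaged calcium rise in uninduced cells above buffer wells' mean plus 5 SD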
# An asterisk follows results filed as active; i = inactive; . = not tested or not shown. Most compounds without a hit are left out; they make up all but 3.5% or so of the library.
SMILES,MrgX1 agonist,MrgX1 antag,RGS4 pot,MrgX1 PAM,RGS4 block,RGS4 inh valid,RGS4 uninduced,RGS4 inh ctr2
COc1ccccc1-c1nnc2n1N=C(c1ccc(O)c(O)c1)CS2,i,i,i,i,i,.,i,i
Cc1ccc(-c2cc(C(=O)N/N=C/c3c[nH]c4ccccc34)[nH]n2)cc1,.,.,i,.,i,i,i,i
S=c1[nH]nc(-c2cccs2)n1/N=C/c1c(Cl)cccc1Cl,i,i,i,i,11*,17%*,i,i
O=C(Nc1ccc2[nH]ncc2c1)c1ccccc1Br,i,i,i,i,i,.,.,.
Clc1ccc2nc(-c3ccc(Cl)nc3)[nH]c2c1,i,i,i,i,i,.,.,.
NC(=O)NC1CCCc2c1[nH]c1ccc(Cl)cc21 (centres undefined),i,i,i,i,5.3*,8.5%*,i,i
CCOC(=O)COc1cccc2c(=O)n(CC(=O)N3CCCCC3)ccc12,i,i,i,i,i,.,.,.
Nc1nc(Nc2cccc(F)c2)nc(NCc2ccco2)c1[N+](=O)[O-],i,i,i,i,i,i,i,i
COc1cccc(NC(=S)Nc2ccc(F)cc2)c1,i,i,i,i,i,.,.,.
COc1ccc(-c2cnnn2-c2ccc(NC(=O)c3ccco3)cc2)cc1OC,i,i,i,i,4.7*,6.0%*,i,i
O=C(CSc1nnc(SCc2ccccc2Cl)s1)N/N=C/c1c[nH]c2ccccc12,i,i,i,i,6.8*,14%*,i,i
CCN1CCN(C(=O)c2ccc(Sc3ccccc3Cl)c([N+](=O)[O-])c2)CC1,i,i,i,i,i,.,.,.
Cc1csc(=O)n1CC(=O)OCC(=O)NNC(=O)c1ccccc1,i,i,i,i,i,.,.,.
NC(=O)c1cc2c(s1)-c1cc(Cl)ccc1SC2,i,i,i,i,5.9*,18%*,i,i
COc1cccc(/C=C2/C(=O)NN(c3ccc(C)c(C)c3)C2=O)c1,i,i,i,i,15*,9.5%*,i,i
CCn1cc(CNC(=O)/C=C/c2ccc([N+](=O)[O-])cc2)c(C)n1,i,i,i,i,i,.,.,.
CCCCC1=CC2=C(c3ccco3)C(=O)C(C)(OC(=O)c3ccc(OC)cc3)C(=O)C2=CN1CCOC (centres undefined),i,i,i,i,4.9*,22%*,34%*,i
CCOC(=O)Nc1ccc(=O)n(Cc2c(Cl)cccc2Cl)c1,i,i,i,i,7.7*,36%*,28%*,i
COc1ccc(S(=O)(=O)Nc2ccc(S(=O)(=O)Nc3ccc(F)cc3)cc2)cc1C,i,i,i,i,5*,22%*,i,i
CCCn1c(C(C)Nc2nc(-c3cccc(Br)c3)cs2)nc2ccccc21 (centres undefined),i,i,i,i,i,.,i,i
O=C(CCCSc1ccccc1)Nc1nc(-c2ccco2)c(-c2ccco2)s1,i,i,i,i,i,.,.,.
COC(=O)C1=C(CS(=O)(=O)c2ccc(OC)c(OC)c2)NC(=O)NC1c1ccc(O)c(OC)c1 (centres undefined),i,i,i,i,19*,6.0%*,i,i
